Source: ChEMBL document CHEMBL1138087, “Synthesis and evaluation of N-aryl pyrrolidinones as novel anti-HIV-1 agents. Part 1” (Bioorg Med Chem Lett, 2006)

Experiments:
[1] = tested on: Human immunodeficiency virus 1; test: Selectivity for wild type HIV1 virus over HIV1 K103N mutant; type: functional
[2] = tested on: Human immunodeficiency virus 1; test: Selectivity for wild type HIV1 virus over HIV1 Y181C mutant; type: functional
[3] = tested on: Human immunodeficiency virus 1; test: Selectivity for wild type HIV1 virus over HIV1 L100I mutant; type: functional
[4] = tested on: Human immunodeficiency virus 1; test: Selectivity for wild type HIV1 virus over HIV1 K103N/L100I mutant; type: functional
[5] = tested on: Human immunodeficiency virus 1; test: Antiviral activity against wild type HIV1 virus; type: functional, organism-based
Method in brief: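 HEK 293T cells grown in DMEM with 10% FBS and Pen/Strep/Glutamine. Seeded at 700 cells/well, cultured 24 h at 37 °C under 5% CO₂. Serially diluted compound in DMSO added, then 1 h at 37 °C. HIV reporter virus added at MOI about 1.0, cells cultured a further 48 h at 37 °C. Luciferase read-out with Bright-Glo reagent.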

[6] = tested on: HEK293; test: Cytotoxicity against HEK293T cells; type: functional; settings: Homo sapiens
Method in brief: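 293T cells seeded at 700 cells/well and cultured 24 h at 37 °C under 5% CO₂. Serially diluted compound in DMSO added to uninfected cells, then a further 48 h at 37 °C. Viability read by fluorescence after Alamar Blue (diluted 1:1 in DMEM) and 4 h at room temperature.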

[7] = tested on: Human immunodeficiency virus 1; test: Antiviral activity against HIV1 K103N mutant; type: functional, organism-based
Method in brief: (§1)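 HEK 293T cells grown in DMEM with 10% FBS and Pen/Strep/Glutamine. Cells seeded at 700 cells/well and cultured 24 h at 37 °C under 5% CO₂. Compounds serially diluted in DMSO were added and incubated 1 h at 37 °C. Cells were then infected with HIV reporter virus at MOI ~1.0 and cultured a further 48 h at 37 °C. Read-out was luciferase activity (Bright-Glo).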

[8] = tested on: Human immunodeficiency virus 1; test: Antiviral activity against HIV1 Y181C mutant; type: functional, organism-based; method in brief: as §1
[9] = tested on: Human immunodeficiency virus 1; test: Antiviral activity against HIV1 L100I mutant; type: functional, organism-based; method in brief: as §1
[10] = tested on: Human immunodeficiency virus 1; test: Antiviral activity against HIV1 K103N/L100I mutant; type: functional, organism-based; method in brief: as §1
[11] = target: Human immunodeficiency virus type 1 reverse transcriptase (Human immunodeficiency virus 1, UniProt Q72547); test: Inhibition of HIV1 reverse transcriptase

Row | SMILES | EC50 [5] [nM] | IC50 [11] [nM] | Selectivity ratio [1] | Selectivity ratio [2] | Selectivity ratio [3] | Selectivity ratio [4] | CC50 [6] [nM] | EC50 [7] [nM] | EC50 [8] [nM] | EC50 [9] [nM] | EC50 [10] [nM]
1 | COc1ccc([C@H]2CC(=O)N(c3cccc(NS(=O)(=O)c4cccc(F)c4)c3)C2)cc1OC1CCCC1 | 43 |  | 6 | 16 | 0.46 | 0.6 | > 10000 | 261 | 684 | 20 | 26
2 | COc1ccc([C@H]2CC(=O)N(c3cccc(NS(=O)(=O)c4ccccc4C)c3)C2)cc1OC1CCCC1 | 24 |  | 4.9 | 10 | 0.42 | 0.7 | > 10000 | 117 | 246 | 10 | 17
3 | COc1ccc([C@H]2CC(=O)N(c3cccc(NS(=O)(=O)c4cccc(C)c4)c3)C2)cc1OC1CCCC1 | 46 |  | 3.4 | 6.2 | 0.3 | 0.41 | > 10000 | 158 | 284 | 14 | 19
4 | COc1ccc([C@H]2CC(=O)N(c3cccc(NS(=O)(=O)c4ccccc4Br)c3)C2)cc1OC1CCCC1 | 42 |  | 6.9 | 19 | 0.38 | 0.52 | > 10000 | 292 | 794 | 16 | 22
5 | COc1ccc([C@H]2CC(=O)N(c3cccc(NS(=O)(=O)c4ccccc4Cl)c3)C2)cc1OC1CCCC1 | 42 |  | 4 | 13 | 0.45 | 0.67 | > 10000 | 170 | 557 | 19 | 28
6 | COc1ccc([C@H]2CC(=O)N(c3cccc(NS(=O)(=O)c4cccc(Cl)c4)c3)C2)cc1OC1CCCC1 | 25 |  | 27 | 93 | 1.6 | 2.2 | > 10000 | 689 | 2320 | 40 | 56
7 | COc1cccc(S(=O)(=O)Nc2cccc(N3C[C@@H](c4ccc(OC)c(OC5CCCC5)c4)CC3=O)c2)c1 | 25 |  | 26 | 40 | 1.3 | 3 | > 10000 | 656 | 990 | 33 | 76
8 | COc1ccc([C@H]2CC(=O)N(c3cccc(NS(=O)(=O)c4c(F)cccc4F)c3)C2)cc1OC1CCCC1 | 48 |  | 9.4 | 27 | 1.4 | 1 | > 10000 | 451 | 1300 | 68 | 52
9 | COc1ccc([C@H]2CC(=O)N(c3cccc(NS(=O)(=O)c4ccccc4F)c3)C2)cc1OC1CCCC1 | 64 |  | 4.2 | 21 | 0.53 | 0.64 | > 10000 | 269 | 1500 | 34 | 41
10 | COc1ccc([C@H]2CC(=O)N(c3cc(N)cc(N)c3)C2)cc1OC1CCCC1 | > 10000 |  |  |  |  |  | > 10000 |  |  |  | 
11 | COc1ccc([C@H]2CC(=O)N(c3cccc(NS(=O)(=O)c4cc(Br)c(Cl)s4)c3)C2)cc1OC1CCCC1 | 46 |  | 12 | 16 | 0.84 | 2 | > 10000 | 542 | 753 | 39 | 95
12 | COc1ccc([C@H]2CC(=O)N(C(=O)c3ccccc3)C2)cc1OC1CCCC1 | > 10000 |  |  |  |  |  | > 10000 |  |  |  | 
13 | COc1ccc([C@H]2CC(=O)N(C(C)=O)C2)cc1OC1CCCC1 | > 10000 |  |  |  |  |  | > 10000 |  |  |  | 
14 | COc1ccc([C@H]2CC(=O)N(c3cccc(NS(=O)(=O)c4cccc(Br)c4)c3)C2)cc1OC1CCCC1 | 71 |  | 13 | 32 | 0.74 | 1.1 | > 10000 | 923 | 2260 | 53 | 83
15 | COc1ccc([C@H]2CC(=O)N(c3cccc(NS(=O)(=O)c4cccc(Cl)c4C)c3)C2)cc1OC1CCCC1 | 20 |  | 8.1 | 19 | 0.4 | 0.5 | > 10000 | 162 | 389 | 8 | 10
16 | COc1ccc([C@H]2CC(=O)N(c3cccc(NS(=O)(=O)c4cc(C)ccc4OC)c3)C2)cc1OC1CCCC1 | 33 |  | 5.2 | 15 | 0.7 | 1 | > 10000 | 172 | 507 | 23 | 
17 | COc1ccc([C@@H]2CNC(=O)C2)cc1OC1CCCC1 [(-)-ROLIPRAM] | > 10000 |  |  |  |  |  | > 10000 |  |  |  | 
18 | O=C1Nc2ccc(Cl)cc2[C@@](C#CC2CC2)(C(F)(F)F)O1 [EFAVIRENZ] |  |  |  |  |  |  |  | 32 | 1 | 10 | 2530
19 | Cc1ccnc2c1NC(=O)c1cccnc1N2C1CC1 [NEVIRAPINE] | 50 |  | 101 | > 200 | 3.2 | 88 | > 10000 | 5050 | > 10000 | 164 | 4390

Now from value to molecule, other results behind:

Row | EC50 [5] [nM] | IC50 [11] [nM] | SMILES | Selectivity ratio [1] | Selectivity ratio [2] | Selectivity ratio [3] | Selectivity ratio [4] | CC50 [6] [nM] | EC50 [7] [nM] | EC50 [8] [nM] | EC50 [9] [nM] | EC50 [10] [nM]
20 | 1780 |  | COc1ccc([C@H]2CC(=O)N(c3cccc(O)c3)C2)cc1OC1CCCC1 |  |  |  |  | > 10000 |  |  |  | 
21 | 196 |  | COc1ccc([C@H]2CC(=O)N(c3ccc(C)c(N)c3)C2)cc1OC1CCCC1 |  |  |  |  | > 10000 |  |  |  | 
22 | 4710 |  | COc1ccc([C@H]2CC(=O)N(c3cccc(N(C)C)c3)C2)cc1OC1CCCC1 |  |  |  |  | > 10000 |  |  |  | 
23 | 1860 |  | COc1ccc([C@H]2CC(=O)N(c3ccc(N)cc3)C2)cc1OC1CCCC1 |  |  |  |  | > 10000 |  |  |  | 
24 | > 10000 |  | COc1ccc([C@H]2CC(=O)N(c3cccc(N)c3C)C2)cc1OC1CCCC1 |  |  |  |  | > 10000 |  |  |  | 
25 | > 10000 |  | COc1ccc([C@H]2CC(=O)N(Cc3cccc(C#N)c3)C2)cc1OC1CCCC1 |  |  |  |  | > 10000 |  |  |  | 
26 | > 10000 |  | COc1ccc([C@H]2CC(=O)N(Cc3cccc(N)c3)C2)cc1OC1CCCC1 |  |  |  |  | > 10000 |  |  |  | 
27 | 2280 |  | COc1ccc([C@H]2CC(=O)N(c3ccccc3)C2)cc1OC1CCCC1 |  |  |  |  | > 10000 |  |  |  | 
28 | > 10000 |  | COc1ccc([C@H]2CC(=O)N(c3ccccc3N)C2)cc1OC1CCCC1 |  |  |  |  | > 10000 |  |  |  | 
29 | 125 | 2000 | COc1ccc([C@H]2CC(=O)N(c3cccc(N)c3)C2)cc1OC1CCCC1 |  |  |  |  | > 10000 |  |  |  | 
30 | > 10000 |  | COc1ccc([C@H]2CC(=O)N(Cc3cccc([N+](=O)[O-])c3)C2)cc1OC1CCCC1 |  |  |  |  | > 10000 |  |  |  | 
